Laboratory results from ChEMBL document CHEMBL1782007, “Cytotoxic and NF-κB inhibitory constituents of the stems of Cratoxylum cochinchinense and their semisynthetic analogues” (J Nat Prod, 2011).
Active and inactive are the calls of the source. The rule behind the calls is not given here.

What was measured:
[1] = tested on: HT-29; experiment: Effect on mitochondrial membrane potential in human HT-29 cells after 2 hrs using JC-1 staining by fluorescence assay; assay type: functional, cell-based; conditions: HT-29, 2 h
[2] = molecular target: Transcription factor p65 (Homo sapiens, UniProt Q04206); experiment: Inhibition of NFkappa p65 in nuclear extract of human HeLa cells assessed as blockade of NFkappa p65 binding to biotinylated-consesus sequence by ELISA; assay type: cell-free
[3] = tested on: HT-29; experiment: Cytotoxicity against human HT-29 cells after 3 days by sulforhodamine B assay; assay type: functional; conditions: HT-29, 72 h, read-out: ED50 (the source's name)
In short: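 Trypsinized HT-29 cells seeded in 96-well plates and exposed to serial DMSO dilutions, with a DMSO negative control and a paclitaxel positive control. Incubated 3 days at 37 °C, 5% CO2, then fixed, stained with sulforhodamine B, lysed in tris base and read at 515 nm. ED50 from nonlinear regression. Run in triplicate, two independent experiments.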

[4] = tested on: MDA-MB-435; experiment: Antitumor activity against human MDA-MB-435 cells at 20 mg/kg, ip by in-vivo hallow fiber model; assay type: functional, organism-based; design: dose 20 mg/kg
[5] = tested on: HT-29; experiment: Antitumor activity against human HT-29 cells at 20 mg/kg, ip by in-vivo hallow fiber model; assay type: functional, organism-based; design: dose 20 mg/kg
[6] = tested on: MCF7; experiment: Antitumor activity against human MCF7 cells at 20 mg/kg, ip by in-vivo hallow fiber model; assay type: functional, organism-based; design: dose 20 mg/kg

Chain of Transcription factor p65 (Q04206 whole entry): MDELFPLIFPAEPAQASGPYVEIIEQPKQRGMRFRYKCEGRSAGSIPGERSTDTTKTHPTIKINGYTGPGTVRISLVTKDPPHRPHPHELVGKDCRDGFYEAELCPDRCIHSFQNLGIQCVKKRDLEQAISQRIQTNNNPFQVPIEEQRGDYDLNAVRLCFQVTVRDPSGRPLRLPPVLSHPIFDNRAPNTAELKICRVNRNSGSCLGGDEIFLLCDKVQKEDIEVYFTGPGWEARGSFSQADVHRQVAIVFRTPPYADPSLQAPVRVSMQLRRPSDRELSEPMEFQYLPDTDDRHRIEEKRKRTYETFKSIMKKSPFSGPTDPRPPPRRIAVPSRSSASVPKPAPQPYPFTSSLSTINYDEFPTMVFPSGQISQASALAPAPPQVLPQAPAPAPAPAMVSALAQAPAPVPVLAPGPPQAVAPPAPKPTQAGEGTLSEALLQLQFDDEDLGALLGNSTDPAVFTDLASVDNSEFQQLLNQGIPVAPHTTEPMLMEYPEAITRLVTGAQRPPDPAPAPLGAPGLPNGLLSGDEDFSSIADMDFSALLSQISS

Row | Structure (SMILES) | IC50 [1] [µM] | IC50 [2] [µM] | EC50 [3] [µM] | inhibition [4] | inhibition [5] | inhibition [6]
1 | COc1cc2oc3cc(OC)c(OC)c(CC=C(C)C)c3c(=O)c2c(O)c1CC=C(C)C | 0.9 | > 10 | > 10 | – | – | –
2 | CC(C)=CCC/C(C)=C/Cc1c(O)c2c(c3c(=O)c4cc(O)ccc4oc13)OC(C)(C)[C@@H](O)C2 [COCHINENSOXANTHONE] | – | – | > 10 | – | – | –
3 | COc1ccc2oc3c(C/C=C(\C)CCC=C(C)C)c(OC)c(CC=C(C)C)c(O)c3c(=O)c2c1 | – | > 10 | > 10 | – | – | –
4 | COc1c(OC(C)=O)cc2oc3cc(OC(C)=O)c(CC=C(C)C)c(O)c3c(=O)c2c1CC=C(C)C | 1.8 | > 10 | 1 | inactive | inactive | inactive
5 | CC(=O)Oc1ccc2oc3c(C/C=C(\C)CCC=C(C)C)c(OC(C)=O)c(CC=C(C)C)c(O)c3c(=O)c2c1 | – | > 10 | > 10 | – | – | –
6 | CC(C)=CCC/C(C)=C/Cc1c(O)c(CC=C(C)C)c(O)c2c(=O)c3cc(O)ccc3oc12 [COCHINCHINONE A] | > 10 | > 10 | > 10 | – | – | –
7 | CC(C)=CCC/C(C)=C/Cc1c(O)c(CC=C(C)C)c(O)c2c(=O)c3cc(OC(=O)c4ccccc4)ccc3oc12 | > 10 | > 10 | – | – | – | –
8 | CC(C)=CC[C@]12OC(C)(C)[C@H]3C[C@H](C=C4C(=O)c5c(O)cc(O)cc5O[C@@]431)C2=O [COCHINCHINOXANTHONE] | 3.3 | > 10 | 5.8 | – | – | –
9 | COc1cc2oc3c(C)c(OC)c(CC=C(C)C)c(O)c3c(=O)c2c(CC=C(C)C)c1OC | 1.4 | > 10 | > 10 | – | – | –
10 | COc1c(O)cc2oc3cc(O)c4c(c3c(=O)c2c1CCC(C)(C)O)OC(C)(C)CC4 | > 10 | – | > 10 | – | – | –
11 | CC(C)=CCc1c(O)cc2oc3cc(O)c(O)c(CC=C(C)C)c3c(=O)c2c1O | > 10 | – | 4 | – | – | –
12 | COc1ccc2oc3c(C/C=C(\C)CCC=C(C)C)c(O)c(CC=C(C)C)c(O)c3c(=O)c2c1 | > 10 | > 10 | – | – | – | –
13 | COc1c(O)cc2oc3cc(O)c(CC=C(C)C)c(O)c3c(=O)c2c1CC=C(C)C [MANGOSTIN] | 0.2 | > 10 | 4.1 | – | – | –
14 | CC(C)=CCc1c(O)c(CC=C(C)C)c2oc3ccc(O)cc3c(=O)c2c1O | – | 2.9 | > 10 | – | – | –
15 | COc1c(O)cc2oc3cc4c(c(O)c3c(=O)c2c1CCC(C)(C)OC=O)CCC(C)(C)O4 | > 10 | – | 4.4 | – | – | –
16 | COc1c(OC(C)=O)cc2oc3cc(OC(C)=O)c(CC=C(C)C)c(OC(C)=O)c3c(=O)c2c1CC=C(C)C | – | > 10 | 6 | – | – | –
17 | COc1c(O)cc2oc3cc(OC(C)=O)c(CC=C(C)C)c(O)c3c(=O)c2c1CC=C(C)C | – | > 10 | 8.8 | – | – | –
18 | CC(=O)O[C@H]1C(=O)[C@@]2(C)[C@H]([C@H](OC(=O)c3ccccc3)[C@]3(O)C[C@H](OC(=O)[C@H](O)[C@@H](NC(=O)c4ccccc4)c4ccccc4)C(C)=C1C3(C)C)[C@]1(OC(C)=O)CO[C@@H]1C[C@@H]2O [PACLITAXEL] | – | – | 0.0001 | – | – | –
19 | COc1c(O)cc2oc3cc4c(c(O)c3c(=O)c2c1CCC(C)(C)O)CCC(C)(C)O4 | > 10 | – | 4.4 | – | – | –
20 | COc1c(OC(=O)c2ccccc2)cc2oc3cc(O)c(CC=C(C)C)c(O)c3c(=O)c2c1CC=C(C)C | > 10 | > 10 | 1.9 | – | – | –
